An excerpt weighted towards active compounds, which were near 4.8% of everything screened.
ERb coact inh: inhibitors of ERβ-SRC1 coactivator interaction, primary screen, biochemical, TR-FRET, ERβ LBD, SRC-1 peptide | Estrogen receptor beta (Homo sapiens), Q92731 | TR-FRET ER-beta LBD / SRC1-Cy5 peptide binding; receptor agonist-loaded with 1 µM estradiol | inhibition, % at 25.6 µM | actives 1.3% (n = 86,000);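 active means compounds whose percent inhibition of the receptor-coactivator binding signal exceeds about 50% in the single-dose screen, limit read from the data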
PTK2B oligo ant: antagonists of Pyk2 self-association, primary screen, Q293 cells, FERM NanoBiT luminescence, HTS; hits give low values; actives 0.83% (n = 99,000); z-score (the deposit names both 25 µM and 10 µM);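 active means Z-score of -3 or lower, scaled per plate to the spread of control and sample wells; inactive means z-score above -3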;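 further: negative z-score means lost luminescence so less FERM oligomerization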
SF1 activator: activators of human SF-1, primary screen, cell-based, CHO-K1, Gal4-SF-1 LBD, luciferase luminescence; Steroidogenic factor 1 (Homo sapiens), Q13285; CHO-K1 Gal4-SF-1 LBD luciferase reporter; % increase over DMSO SF-1-specific signal; activation, % at 10 µM; actives 1.9% (n = 65,000);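 active means activation above the mean activation of all tested compounds plus 3 SD, cut at about 50% in these data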
Target sequence (Q13285 whole entry, looked up, the tested form may be a part): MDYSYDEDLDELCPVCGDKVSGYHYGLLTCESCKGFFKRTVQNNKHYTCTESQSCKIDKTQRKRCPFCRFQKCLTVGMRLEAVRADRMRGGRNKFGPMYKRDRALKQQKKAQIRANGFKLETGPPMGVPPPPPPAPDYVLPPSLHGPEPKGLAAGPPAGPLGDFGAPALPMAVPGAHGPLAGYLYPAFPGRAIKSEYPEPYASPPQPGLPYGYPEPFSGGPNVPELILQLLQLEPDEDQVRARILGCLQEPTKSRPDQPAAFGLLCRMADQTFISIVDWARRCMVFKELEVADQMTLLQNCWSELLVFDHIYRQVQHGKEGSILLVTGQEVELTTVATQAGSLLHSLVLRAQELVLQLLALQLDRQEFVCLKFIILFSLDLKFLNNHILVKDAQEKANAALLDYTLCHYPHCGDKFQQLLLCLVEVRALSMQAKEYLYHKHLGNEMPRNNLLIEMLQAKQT
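Assay system: CHO-K1 cells co-transfected with Gal4 DBD–human SF-1 LBD, 5xGal4 luciferase reporter / Input: 4,000 cells per well / Incubation: 20 h compound exposure at 37 °C after 1 h cell settling / Detection: SteadyLite luciferase luminescence / Control set: DMSO negative control and −SF1 background wells / Replication: one test per compound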
RORA act: activators of orphan receptor RORA, primary screen, cell-based, luminescence | CHO-K1 Gal4-RORA LBD luciferase reporter; percent increase over mock-subtracted basal signal | AID 560, 2006 | activation, % at 10 µM | actives 1.5% (n = 65,000);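 active means activation above the mean of all tested compounds plus 3 SD, cut at about 49% in these data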
ERa SRC1 inh: ERα–SRC-1 coactivator interaction inhibitors, primary screen, biochemical, TR-FRET, ERα LBD, estradiol-bound. inhibition, % at 25.6 µM. actives 1.7% (n = 86,000). TR-FRET ER-alpha LBD / SRC-1 peptide. AID 629, 2007. Estrogen receptor (Homo sapiens), P03372; in the data active means inhibition above about 50%
ERa coact pot: enhancers of ERα–SRC-1 coactivator binding, primary screen, biochemical, TR-FRET, ERα LBD, low estradiol. Estrogen receptor (Homo sapiens), P03372. TR-FRET ERalpha-LBD/SRC-Cy5 coactivator binding, 2 h; 100 = basal binding, no effect. coactivator binding (% of control), % at 25.6 µM. actives 1.3% (n = 86,000). AID 639, 2007; in the data active means activity above about 200%;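 further: binding measured in presence of low estradiol as agonist stimulus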
Each line names hits and unclear results; the compound was inactive in the other large screens; [ ] = dose if it differs, or a comment.

Cc1sc2nc3n(c(=O)c2c1C)Cc1ccccc1-3	SF1 activator 56, RORA act 73 (no result: PTK2B oligo ant)
C=CCNC(=O)C1(c2ccccc2)CC1(Cl)Cl (configuration not stated)	none (no result: ERb coact inh, SF1 activator, RORA act, ERa SRC1 inh, ERa coact pot)
O=C(COC(=O)C1=Cc2ccccc2OC1)NC1CCCC1	none (no result: ERb coact inh, SF1 activator, RORA act, ERa SRC1 inh, ERa coact pot)
Cc1[nH]c(=O)[nH]c(=O)c1NC(=O)c1cccs1	ERa SRC1 inh 87[fluorescence artefact?]
Cc1ccc(S(=O)(=O)c2cc3c(=O)n4ccccc4nc3n(Cc3ccco3)c2=N)cc1C	ERb coact inh 50[fluorescence artefact?], ERa SRC1 inh 75[fluorescence artefact?] (no result: PTK2B oligo ant)
CCOc1ccc(C2C=C(c3ccc(C)cc3)Nc3ncnn32)cc1 (configuration not stated)	none (no result: PTK2B oligo ant)
CCCn1c(SCC(=O)Nc2sc(C)c(C)c2C(=O)OC)nc2c1c(=O)n(C)c(=O)n2C	ERa SRC1 inh 51, ERa coact pot 246 (no result: PTK2B oligo ant)
CC(C)OCCCn1c(=N)c(C(N)=S)cc2c(=O)n3ccccc3nc21	none
CN1CC(=O)NC1=NC(=O)C12CC3CC(CC(C3)C1)C2	none (no result: ERb coact inh, ERa SRC1 inh, ERa coact pot)
O=C(NC12CC3CC(CC(C3)C1)C2)C12CC3CC(C1)CC(n1cnc(Cl)n1)(C3)C2	none (no result: ERb coact inh, SF1 activator, RORA act, ERa SRC1 inh, ERa coact pot)
CSc1nc(NCCOCCO)c2sc3nc(-c4ccco4)c4c(c3c2n1)CCC4	ERb coact inh 76[fluorescence artefact?], ERa SRC1 inh 79
CCSc1nnc(NC(=O)CSc2nc(CC)nc3c2c(=O)n(C)c(=O)n3C)s1	ERa coact pot 254 (no result: PTK2B oligo ant)
NC(=O)c1sc2nc3c(c(-c4ccco4)c2c1N)CCC3	ERb coact inh 54[fluorescence artefact?]
CCOc1ccc(NS(=O)(=O)c2ccc(NS(C)(=O)=O)cc2)cc1	none
O=C(Nc1nc(-c2ccccn2)cs1)c1ccc(Br)s1	ERa coact pot 473 (no result: SF1 activator, RORA act)
CCOC(=O)c1cc2sc(C)cc2n1CC(=O)N(CC)CC	none (no result: SF1 activator, RORA act)
O=C1c2ccccc2C(=O)N1CCCc1nc2ccccc2c(=O)n1CCCn1ccnc1	ERa coact pot 516
O=C(Nc1c(C(=O)Nc2cccc3ccccc23)cnn1-c1ccccc1)c1ccco1	none (no result: SF1 activator, RORA act)
CC(C)CNC(=O)c1c(N)n(/N=C/c2ccccn2)c2nc3ccccc3nc12	ERa SRC1 inh 69, ERa coact pot 228[fluorescence artefact?]
CCN1CCN(c2ncnc3c2cnn3-c2ccccc2)CC1	SF1 activator 56 (no result: PTK2B oligo ant)
CCC(C)n1c(C)nc2c(c1=O)c1nc3ccccc3nc1n2-c1ccc2c(c1)OCCO2 (configuration not stated)	ERa coact pot 256[fluorescence artefact?] (no result: PTK2B oligo ant)
CCOC(=O)c1[nH]c2ccc(OC)cc2c1C	SF1 activator 59 (no result: ERb coact inh, ERa SRC1 inh, ERa coact pot)
CCOC(=O)c1cc2cc(OC)ccc2[nH]1	SF1 activator 73
Cc1c(Br)cc(C(=O)NCc2ccco2)c(C)c1C	ERa SRC1 inh 51
O=C(CSc1nnc(-c2cccnc2)o1)Oc1ccccc1	none (no result: ERb coact inh, ERa SRC1 inh, ERa coact pot)
Cc1cc(=O)n2[nH]c(-c3ccc(F)cc3)nc2n1	none
Cc1ccc(N2CSC3=C(C#N)C(c4cccs4)CC(=O)N3C2)cc1 (configuration not stated)	none (no result: PTK2B oligo ant, SF1 activator, RORA act)
C=CCn1cnc2c(NCc3ccccc3)ncnc21	SF1 activator 65
COc1ccc(NC(=O)CSc2nnc(-c3cccs3)n2-c2ccccc2)cc1	ERa coact pot 323.4[fluorescence artefact?]
N#Cc1cc2c(nc1SCC(=O)Nc1nccs1)CCCCC2	none
COc1cccc(C2CC(c3ccc(F)cc3)Nc3nc(N)nn32)c1 (configuration not stated)	ERa coact pot 308 (no result: PTK2B oligo ant)
CCOC(=O)c1[nH]c2ccc(OC)cc2c1NC(C)=O	none
CCc1nc2cc(CC(=O)O)ccc2o1	none (no result: ERb coact inh, SF1 activator, RORA act, ERa SRC1 inh, ERa coact pot)
CCOc1nc(C)ccc1-c1noc(-c2ccccc2OC)n1	none
COc1ccc(NC(=O)COC(=O)c2c3c(nc4ccccc24)CCCC3)cc1Cl	PTK2B oligo ant -4.6 (no result: ERb coact inh, SF1 activator, RORA act, ERa SRC1 inh, ERa coact pot)
COc1ccc(OC)c(-c2nc3c(C)n[nH]c(=O)c3[nH]2)c1	none (no result: ERb coact inh, ERa SRC1 inh, ERa coact pot)
O=C(Nc1ccc(-c2nnc(-c3ccccc3)o2)cc1)C(F)(F)F	none (no result: ERb coact inh, ERa SRC1 inh, ERa coact pot)
O=c1oc2ccccc2cc1-c1nc2ccccc2o1	none (no result: ERb coact inh, SF1 activator, RORA act, ERa SRC1 inh, ERa coact pot)
COC(=O)COc1ccc(S(=O)(=O)Nc2ccc3c(c2)OCO3)cc1Cl	none
Cc1cc(C(=O)CSc2nc3ccccc3[nH]2)c(C)n1C	SF1 activator 61, RORA act 59
Cc1ccc(NC(=O)c2cccs2)cc1	none (no result: SF1 activator, RORA act)
Cc1ccc(NC(=O)Nc2ccc(F)cc2)nc1	SF1 activator 83
Cc1cc2oc(=O)cc(CN3CCN(Cc4ccccc4)CC3)c2cc1Cl	none
O=C1/C(=C/c2cccnc2)Oc2cc(OS(=O)(=O)c3ccc(F)cc3)ccc21	none (no result: SF1 activator, RORA act)
CCOc1ccccc1NC(=O)C1CCCN(S(=O)(=O)c2cccc3cccnc23)C1 (configuration not stated)	none (no result: PTK2B oligo ant)
Cc1cccc(-n2ncc3c(N4CCC(C)CC4)ncnc32)c1	SF1 activator 70 (no result: PTK2B oligo ant)
N#Cc1ccccc1CN1C(=O)S/C(=C/c2cccn2-c2ccc(C(=O)O)cc2)C1=O	PTK2B oligo ant -3.2 (no result: ERb coact inh, SF1 activator, RORA act, ERa SRC1 inh, ERa coact pot)
CCOC(=O)C1CCCN(c2ncnc3c2cnn3-c2cccc(C)c2)C1 (configuration not stated)	none
CN(C)c1ccc(P(=O)(OCc2ccccc2)C(O)c2cccnc2)cc1 (configuration not stated)	none
COc1ccc(-n2c(SCC(=O)Nc3nccs3)nc3c(c2=O)SC(C)C3)cc1 (configuration not stated)	none (no result: PTK2B oligo ant)
CCOC(=O)CNC(=O)CSc1nc2cccnc2n1C	none
O=C(c1cnn2c(C(F)(F)F)cc(-c3ccco3)nc12)N1CCc2ccccc2C1	none
O=S1(=O)CC(O)C(N2CCCCC2)C1 (configuration not stated)	none (no result: SF1 activator, RORA act)
Cc1nnc(SCc2nc3ccccc3s2)n1-c1ccccc1	RORA act 76
COc1ccc(N2CCCn3c2nc2c3c(=O)n(CCc3ccccc3)c(=O)n2C)cc1	none
O=C(Nc1ccncc1)C1CCCN(S(=O)(=O)c2cccc3cccnc23)C1 (configuration not stated)	RORA act 57 (no result: PTK2B oligo ant)
COc1ccc(NC(=O)CSc2nc(-c3ccncc3)nn2CC(=O)N2CCCC2)cc1	none
Cc1ccc(SCC(=O)N(Cc2nc(-c3ccccc3)no2)C(C)C)cc1	none
COc1ccc(N(CC(=O)Nc2ccc3c(c2)OCCO3)S(=O)(=O)c2c(C)noc2C)cc1	ERb coact inh 98.6[fluorescence artefact?]
CCN1C(=O)/C(=C/c2nc3ccccc3c(=O)n2-c2ccccc2)c2ccccc21	PTK2B oligo ant -3.2 (no result: ERb coact inh, SF1 activator, RORA act, ERa SRC1 inh, ERa coact pot)
CCn1c(SCC(=O)c2ccc(CNC(C)=O)o2)nnc1-c1cccs1	ERa SRC1 inh 58.4
Cc1ccc(NC(=O)Cn2c(/C=C/c3ccccc3)nc3ccccc32)cc1C	PTK2B oligo ant -3.84 (no result: ERb coact inh, SF1 activator, RORA act, ERa SRC1 inh, ERa coact pot)
CC(C)NC(=O)c1c2c(nc3ccccc13)CCCC2	none (no result: SF1 activator, RORA act)
